Measured values taken from ChEMBL document CHEMBL3525945, “Metabolic switching of BILR 355 in the presence of ritonavir. II. Uncovering novel contributions by gut bacteria and aldehyde oxidase” (Drug Metab Dispos, 2012).

What was measured:
Cytochrome P450 3A4 = Cytochrome P450 3A4 (Homo sapiens, UniProt P08684); test: Activity at recombinant CYP3A4 (unknown origin) expressed in baculovirus-infected insect cells assessed as enzyme-mediated drug depletion at 1 to 10 uM by LC-MS/MS analysis in presence of NADPH; assay type: ADME; details: TDE = time-dependent effect
In short: (§1)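 BILR 402 (1 or 10 μM) with baculovirus/insect-cell recombinant CYPs, levels scaled to average liver content (1A2 2, 2A6 1, 2B6 0.1, 2C9 1.5, 2C19 1.5, 2D6 0.3, 3A4 5 pmol/mL). Buffer 0.1 M potassium phosphate, 5 mM MgCl2, pH 7.4; 2.5 mM NADPH; 37 °C. Non-transfected insect microsomes served as controls. Aliquots taken 0.5–30 min and acetonitrile-quenched; depletion measured by LC-MS/MS with isotope-labelled internal standard.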

Cytochrome P450 2D6 = Cytochrome P450 2D6 (Homo sapiens, UniProt P10635); test: Activity at recombinant CYP2D6 (unknown origin) expressed in baculovirus-infected insect cells assessed as enzyme-mediated drug depletion at 1 to 10 uM by LC-MS/MS analysis in presence of NADPH; assay type: ADME; in short: as §1
Cytochrome P450 2A6 = target: T1, Cytochrome P450 2A6 (Homo sapiens, UniProt P11509); test: Activity at recombinant CYP2A6 (unknown origin) expressed in baculovirus-infected insect cells assessed as enzyme-mediated drug depletion at 1 to 10 uM by LC-MS/MS analysis in presence of NADPH; assay type: ADME; in short: as §1
T1 sequence (P11509 whole entry): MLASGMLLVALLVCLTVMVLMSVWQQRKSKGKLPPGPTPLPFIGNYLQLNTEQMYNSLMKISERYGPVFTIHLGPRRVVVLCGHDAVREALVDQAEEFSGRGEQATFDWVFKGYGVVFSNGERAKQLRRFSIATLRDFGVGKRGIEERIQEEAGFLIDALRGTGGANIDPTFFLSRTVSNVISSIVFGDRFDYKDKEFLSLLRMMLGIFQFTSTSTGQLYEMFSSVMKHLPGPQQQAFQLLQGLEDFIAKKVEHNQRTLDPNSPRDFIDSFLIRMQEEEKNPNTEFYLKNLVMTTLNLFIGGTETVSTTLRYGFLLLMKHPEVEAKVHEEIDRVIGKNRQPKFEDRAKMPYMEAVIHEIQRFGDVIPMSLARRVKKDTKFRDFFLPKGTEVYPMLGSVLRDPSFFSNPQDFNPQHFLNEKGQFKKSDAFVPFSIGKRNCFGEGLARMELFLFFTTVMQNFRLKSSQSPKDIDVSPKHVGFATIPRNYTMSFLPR

[1] = Drug metabolism in human liver S9 fraction assessed as BILR355 formation at 10 uM by LC-MS/MS analysis in presence of NADPH; assay type: ADME, subcellular; details: s9, 10 µM
In short: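 BILR 402 (10 μM final) was incubated with human liver S9 or cytosol (1 mg/mL protein) in 0.05 M potassium phosphate pH 7.4 at 37 °C. Runs were done with or without 2.5 mM NADPH. Samples at 10, 20, 30 and 60 min were quenched in nevirapine/acetonitrile, filtered and analysed by LC-MS/MS; duplicate.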

Aldehyde oxidase = target: T2, Aldehyde oxidase (Homo sapiens, UniProt Q06278); test: Drug metabolism in human liver cytosol assessed as intrinsic clearance for high affinity low capacity site aldehyde-oxidase-mediated BILR516 metabolite formation measured per mg protein after 10 mins by Eadie-Hofstee plot analysis; assay type: ADME, tissue-based
T2 sequence (Q06278 whole entry): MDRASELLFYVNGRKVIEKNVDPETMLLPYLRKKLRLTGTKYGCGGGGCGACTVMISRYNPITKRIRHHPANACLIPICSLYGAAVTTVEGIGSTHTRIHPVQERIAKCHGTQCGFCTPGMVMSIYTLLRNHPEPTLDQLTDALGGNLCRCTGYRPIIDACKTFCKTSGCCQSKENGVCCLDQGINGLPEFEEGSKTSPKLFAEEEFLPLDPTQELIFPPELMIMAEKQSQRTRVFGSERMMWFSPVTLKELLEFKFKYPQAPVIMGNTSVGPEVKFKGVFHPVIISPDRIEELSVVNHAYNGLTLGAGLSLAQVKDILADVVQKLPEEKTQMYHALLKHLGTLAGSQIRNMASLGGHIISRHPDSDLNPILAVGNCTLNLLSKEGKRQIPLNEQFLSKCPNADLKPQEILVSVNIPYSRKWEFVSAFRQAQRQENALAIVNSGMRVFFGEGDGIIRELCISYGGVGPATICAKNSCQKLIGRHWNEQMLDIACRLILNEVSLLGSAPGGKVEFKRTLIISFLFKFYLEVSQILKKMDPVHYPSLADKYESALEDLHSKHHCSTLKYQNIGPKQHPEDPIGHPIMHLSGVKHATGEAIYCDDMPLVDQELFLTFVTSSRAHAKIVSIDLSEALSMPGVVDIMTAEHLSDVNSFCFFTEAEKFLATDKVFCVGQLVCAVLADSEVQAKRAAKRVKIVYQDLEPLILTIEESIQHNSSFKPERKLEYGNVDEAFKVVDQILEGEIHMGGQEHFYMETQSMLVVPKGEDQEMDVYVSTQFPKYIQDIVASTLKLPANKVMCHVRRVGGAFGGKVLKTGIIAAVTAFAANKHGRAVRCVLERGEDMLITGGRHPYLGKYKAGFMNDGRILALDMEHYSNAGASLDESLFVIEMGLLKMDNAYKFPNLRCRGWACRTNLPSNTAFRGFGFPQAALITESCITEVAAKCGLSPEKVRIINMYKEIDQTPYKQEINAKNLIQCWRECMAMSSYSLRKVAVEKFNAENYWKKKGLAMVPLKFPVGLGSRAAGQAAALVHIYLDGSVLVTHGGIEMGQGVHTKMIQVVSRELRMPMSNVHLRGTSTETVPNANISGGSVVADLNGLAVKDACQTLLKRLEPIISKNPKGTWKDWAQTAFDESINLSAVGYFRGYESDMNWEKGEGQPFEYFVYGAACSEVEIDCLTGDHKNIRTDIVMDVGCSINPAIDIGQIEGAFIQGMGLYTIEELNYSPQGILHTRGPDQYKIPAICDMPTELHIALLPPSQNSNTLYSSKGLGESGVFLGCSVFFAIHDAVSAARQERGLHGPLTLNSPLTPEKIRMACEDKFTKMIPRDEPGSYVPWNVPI
In short: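 Human liver cytosol (0.1 mg/mL) was incubated with BILR 402 at 12 concentrations, 0.061–125 μM, for 10 min at 37 °C in 0.05 M potassium phosphate pH 7.4 without NADPH, within the linear range for protein and time. […] Apparent Km and Vmax were derived from the kinetic data.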

Sequence of Cytochrome P450 2D6 (P10635 whole entry): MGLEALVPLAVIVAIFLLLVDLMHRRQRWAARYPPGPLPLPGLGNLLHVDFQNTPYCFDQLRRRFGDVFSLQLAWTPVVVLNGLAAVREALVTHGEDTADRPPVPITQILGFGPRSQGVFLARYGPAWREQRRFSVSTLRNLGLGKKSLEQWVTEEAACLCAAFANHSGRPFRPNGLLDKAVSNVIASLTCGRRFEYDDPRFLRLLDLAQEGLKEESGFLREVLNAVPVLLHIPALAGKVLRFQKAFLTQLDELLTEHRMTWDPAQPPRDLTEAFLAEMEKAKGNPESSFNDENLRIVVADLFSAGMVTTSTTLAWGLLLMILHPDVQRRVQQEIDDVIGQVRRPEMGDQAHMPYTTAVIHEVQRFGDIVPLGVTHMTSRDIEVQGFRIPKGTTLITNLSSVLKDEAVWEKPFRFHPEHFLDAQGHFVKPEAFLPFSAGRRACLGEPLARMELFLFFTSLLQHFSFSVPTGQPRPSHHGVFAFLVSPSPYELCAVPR
Sequence of Cytochrome P450 3A4 (P08684 whole entry): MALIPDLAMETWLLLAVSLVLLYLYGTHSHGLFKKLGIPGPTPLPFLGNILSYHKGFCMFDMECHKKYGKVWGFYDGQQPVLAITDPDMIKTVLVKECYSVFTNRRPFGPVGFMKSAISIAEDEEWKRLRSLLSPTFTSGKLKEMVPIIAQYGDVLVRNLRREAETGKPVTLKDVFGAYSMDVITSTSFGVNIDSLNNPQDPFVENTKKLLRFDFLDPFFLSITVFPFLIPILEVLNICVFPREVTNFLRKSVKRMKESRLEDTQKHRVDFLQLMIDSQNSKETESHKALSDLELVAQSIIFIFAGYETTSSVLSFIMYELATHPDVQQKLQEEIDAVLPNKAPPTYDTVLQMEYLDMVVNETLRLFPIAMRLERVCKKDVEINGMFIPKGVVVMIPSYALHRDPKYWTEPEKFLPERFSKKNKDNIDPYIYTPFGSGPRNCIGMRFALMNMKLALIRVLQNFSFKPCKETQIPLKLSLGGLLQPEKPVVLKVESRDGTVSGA

- Drug metabolism (Cytochrome P450 3A4): tde
- Drug metabolism (Cytochrome P450 2D6): metabolite_not_detected
- Drug metabolism (Cytochrome P450 2A6): metabolite_not_detected
- Drug metabolism [1]: metabolite_detected
- CLHH (Aldehyde oxidase): 437 µL/min/mg
SMILES: CCN1c2ncc(CCOc3ccnc4ccccc34)cc2C(=O)N(C)c2cccnc21
